High-throughput results: PubChem BioAssay, several laboratories
IDE act = human IDE activators in live cells, primary screen, fluorescence polarization, HEK cells, FAbeta-B substrate; Insulin-degrading enzyme (Homo sapiens), P14735; FAbeta-B cleavage; 0% vehicle, 100% cell-free pure enzyme wells; activation, % at 5.96 µM; 0.073% of 340,000 active;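 active = activation above the mean of all tested compounds plus 3 SD, set per screening campaign, cut at about 17% in these data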
IDE inh = human IDE inhibitors in live cells, primary screen, fluorescence polarization, HEK cells, FAbetaB substrate | Insulin-degrading enzyme (Homo sapiens), P14735 | FAbetaB cleavage | inhibition, % at 5.59 µM | 0.41% of 320,000 active;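 active = percent inhibition above the average of all tested compounds plus 3 SD, set per screening campaign, cut at about 16% in these data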;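 note: IDE supplied by intact live HEK cells; FP after avidin binding of uncleaved biotin substrate so inhibition keeps polarization high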
Rpn11 inh = Rpn11 (PSMD14) deubiquitinase inhibitors, primary screen, biochemical, fluorescence polarization, uHTS. 26S proteasome non-ATPase regulatory subunit 14 (Homo sapiens), O00487. human 26S proteasome, Ub4-pepOG fluorescence polarization; 20S core pre-blocked with epoxomicin. inhibition, % at 20 µM. 0.59% of 360,000 active. AID 588493, 2011;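 active = inhibition at 20 µM, scaled to each plate's controls, above about 33%, limit read from the data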
CSN inh = inhibitors of CSN-mediated cullin deneddylation, primary screen, biochemical, fluorescence polarization, uHTS. inhibition, % at 12.5 µM. Purified CSN, SCF-Nedd8-OG deneddylation. 0.38% of 360,000 active. AID 651999, 2013. COP9 signalosome complex subunit 5 (Homo sapiens), Q92905;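 active = pattern-corrected inhibition above about 35%, with an unprinted fluorescence ratio check between 0.5 and 1.5, limit read from the data, passing the limit was not always enough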
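Assay system: purified human Csn5 enzyme expressed in HEK293T cells; measure: % inhibition; also added: SCFSkp2-Nedd8OG substrate at 10 nM final; technique: fluorescence polarization; times: reaction 90 min, room temperature; medium: Tris buffer pH 7.5, NaCl, DTT, Tween-20, trehalose, ovalbumin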
HNF4A DNA FP = change in binding of human HNF4A to DNA, primary screen, biochemical, fluorescence polarization, FITC-DNA. activity change, % at 10 µM. Hepatocyte nuclear factor 4-alpha (Homo sapiens), P41235. 1 h. 0.3% of 360,000 active. AID 1224865, 2016; in the data active = activity change above about 30%, passing the limit was not always enough
TPT1 inhibitor = Candida albicans TPT1 enzyme inhibitors, primary screen, biochemical, fluorescence polarization. inhibition, % at 5 µM. 0.81% of 300,000 active. tRNA 2'-phosphotransferase TPT1 (Candida albicans SC5314). recombinant caTPT1, FP RNA substrate dephosphorylation;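 active = inhibition above the mean of all tested compounds plus 3 SD, set per screening campaign, cut at about 24% in these data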
Rpn11 inh conf = Rpn11 (PSMD14) deubiquitinase inhibitors, confirmation, biochemical, fluorescence polarization, single concentration; shares compounds with Rpn11 inh; inhibition, % at 20 µM; purified human 26S proteasome, Ub4-pepOG fluorescence polarization; proteasome pretreated with epoxomicin; 29% of 1,900 active; AID 602318, 2012
MMP-2 counter-1 = MMP-2 enzyme inhibition, confirmation, counter-screen for RPN11 inhibitor project, biochemical, fluorescence, single concentration. recombinant MMP-2, FRET peptide cleavage fluorescence. 4% of 1,900 active. shares compounds with Rpn11 inh. inhibition, % at 20 µM. AID 602330, 2012;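 note: human MMP-2 activated beforehand with APMA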
Thrombin inh = bovine thrombin protease inhibition, confirmation, counter-screen for Rpn11 inhibitor project, biochemical, fluorescence polarization, single concentration; shares compounds with Rpn11 inh; bovine thrombin cleavage of Ub4-pepOG; inhibition, % at 20 µM; 13% of 1,900 active; AID 602333, 2012;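 active = mean inhibition at least 40% at 20 µM, or signal 3 deviations below plate average, so some actives read negative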
Target sequence (P00735 whole entry, looked up): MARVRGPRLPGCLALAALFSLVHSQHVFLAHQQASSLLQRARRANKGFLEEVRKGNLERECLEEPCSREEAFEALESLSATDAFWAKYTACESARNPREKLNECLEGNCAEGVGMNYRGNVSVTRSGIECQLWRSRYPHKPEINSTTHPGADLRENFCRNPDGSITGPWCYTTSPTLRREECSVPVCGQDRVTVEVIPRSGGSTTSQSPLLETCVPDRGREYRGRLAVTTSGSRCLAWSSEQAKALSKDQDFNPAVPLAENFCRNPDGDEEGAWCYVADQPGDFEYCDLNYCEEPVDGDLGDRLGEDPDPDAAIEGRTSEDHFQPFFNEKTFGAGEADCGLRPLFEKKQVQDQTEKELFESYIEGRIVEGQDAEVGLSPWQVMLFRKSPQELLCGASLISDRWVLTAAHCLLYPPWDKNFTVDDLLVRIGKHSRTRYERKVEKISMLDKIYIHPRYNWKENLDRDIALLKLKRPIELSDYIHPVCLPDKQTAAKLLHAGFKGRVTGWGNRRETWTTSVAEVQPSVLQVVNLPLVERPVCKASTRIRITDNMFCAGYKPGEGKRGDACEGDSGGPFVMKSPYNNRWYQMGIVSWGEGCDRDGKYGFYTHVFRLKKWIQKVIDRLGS
CSN deneddyl val = Csn5 deneddylation inhibitors, confirmation, biochemical, fluorescence polarization, single concentration, SCF-Nedd8OG substrate. shares compounds with CSN inh. Csn5 deneddylation of SCF-Nedd8OG, 90 min. inhibition, % at 16.6 µM. 62% of 540 active; in the data active = inhibition above about 50%
MMP-2 counter-2 = MMP-2 protease inhibition counter-screen, confirmation, counter-screen for CSN deneddylation inhibitor project, biochemical, fluorescence, single concentration. 33% of 540 active. inhibition, % at 16.6 µM. recombinant MMP-2, FRET substrate fluorescence, 60 min. shares compounds with CSN inh;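 active = corrected plate-normalized z-score of 5 or more, or -5 or less, or inhibition of 15% or more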
Thrombin cntr = thrombin (bovine) inhibition, counter-screen for CSN hits; shares compounds with CSN inh; bovine thrombin cleavage of Ub4-pepOG, fluorescence polarization; inhibition, % at 16.6 µM; 49% of 540 active; AID 720656;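 active = inhibition at or above a set limit, with a fluorescence interference ratio between 0.5 and a set maximum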
Large screens that a line does not name were inactive (follow-up assays come after a bar, where shown). This is a sample that favours compounds with a hit; in the whole collection about 1.7% have one here. Cut-off read from the data, not from the text of the source, unless noted: active = inhibition above about 40%; inactive = the rest.

Cc1ccc(-c2csc(NC(=O)/C=C/c3ccco3)c2C(=O)O)cc1	CSN inh 42 | CSN deneddyl val 67 | MMP-2 counter-2 inactive | Thrombin cntr inactive
COC(=O)c1ccc(COc2ccc(/C=C(\C#N)c3nc4ccccc4[nH]3)cc2OC)o1	Rpn11 inh 138, CSN inh 57 | Rpn11 inh conf 127 | MMP-2 counter-1 inactive | Thrombin inh 90 | CSN deneddyl val inactive | MMP-2 counter-2 inactive | Thrombin cntr 41
CC(=O)Nc1cccc(-c2ccnc3c2CC(C)(C(=O)Nc2ccc(C(C)C)cc2)O3)c1 (stereo not given)	none (no result: IDE act, IDE inh, TPT1 inhibitor)
Cc1ccc(-c2nn3c(C)nnc3s2)cc1NC(=O)c1ccc(-c2ccc(Cl)cc2Cl)o1	Rpn11 inh active, CSN inh 124, HNF4A DNA FP 104 | CSN deneddyl val 112 | MMP-2 counter-2 inactive | Thrombin cntr inactive
CC(/C=C1\SC(=S)N(NC(=O)c2ccc(O)cc2)C1=O)=C\c1ccccc1	none
Cc1ccccc1CS(=O)(=O)CCC(=O)NCCCN1CCN(c2ccccc2F)CC1	none
O=C1c2cccc(NCCCNCCO)c2C(=O)c2cccc(NCCCNCCO)c21	Rpn11 inh 42, CSN inh 94 (no result: IDE inh, TPT1 inhibitor) | Rpn11 inh conf inactive | MMP-2 counter-1 inactive | Thrombin inh inactive | CSN deneddyl val inactive | MMP-2 counter-2 34 | Thrombin cntr inactive
CN(C)c1ccc(/C=C/c2cc[n+](C)cc2)cc1	CSN inh 51, HNF4A DNA FP 68 (not shown: Rpn11 inh) | CSN deneddyl val 55 | MMP-2 counter-2 -34 | Thrombin cntr 58
C[C@H](O)C#Cc1ccc2c(c1)O[C@@H](CN(C)Cc1ccc(-c3ccccc3)cc1)[C@H](C)CN([C@@H](C)CO)S2(=O)=O	none (no result: IDE act, IDE inh, TPT1 inhibitor)
O=C(Nc1ccc(C2=NCCN2)cc1)c1ccc(C(=O)Nc2ccc(C3=NCCN3)cc2)c(Cl)c1	Rpn11 inh 90, CSN inh 114 | Rpn11 inh conf 69 | MMP-2 counter-1 47 | Thrombin inh inactive | CSN deneddyl val inactive | MMP-2 counter-2 72 | Thrombin cntr inactive
